According to publication PMC3329777 (The Journal of Organic Chemistry, 2010):
Values after ≈ are worked out from the molar mass of the structure shown. Like-named read-outs stand apart in the source and are kept apart here.

Key:
[1] = Decomposition of polysulfanes with hydroxide ion, monitored by HPLC; assay type: physicochemical; settings: 6A-F 2.5 mM, methanol/water 99.9:0.1, after 1 hr
Outline: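 Test polysulfane mixture (2.5 mM) with acetanilide internal standard (0.25 mM) was treated with NaOH (0.625, 1.25, 1.875 or 2.5 mM) in methanol. After 1 h of equilibration, samples were analysed by reversed-phase C18 HPLC at 1 mL/min, rt, with UV at 254 nm. Elution used a methanol/water gradient of 15→95% methanol over 30 min, held 15 min.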

[2] = test system: PC3, DU145, MDA-MB-231 and Jurkat cells; experiment: Antiproliferative activity against four human tumor cell lines; assay type: cell-based
DU145 (prostate) cells = experiment: Cell proliferation assay; assay type: cell-based, human
Outline: (§1)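 DU145, PC3 and MDA-MB-231 lines only. Cells came from ATCC frozen stocks. PC3 was grown in F12K, DU145 and MDA-MB-231 in DMEM, all with 10% FBS plus penicillin/streptomycin. Equal cell numbers were seeded and held at 37 °C, 5% CO2 until log phase. Medium was then replaced with test compound (0–30 μM) for 48 h, then removed and plates frozen at -80 °C. After thawing to rt, CyQuant reagent was added and fluorescence read at 485/530 nm. Eight replicates per concentration; values are cell-number increase versus untreated controls, mean ± SE.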

PC3 (prostate) cells = experiment: Cell proliferation assay; assay type: cell-based, human
Outline: as §1

[3] = test system: Jurkat (T-cell leukemia) cells; experiment: MTS cytotoxicity assay, Jurkat cells; assay type: cell-based; settings: Homo sapiens, 24 h, read-out: IC50 Jurkat
Outline: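 Jurkat line: cells were kept in RPMI-1640 with 10% fetal bovine serum and penicillin-streptomycin (100 U/mL / 100 μg/mL) at 37 °C, humidified 5% CO2. They were seeded at 2,000 cells/well in 96-well plates. After 24 h they were exposed to a range of test compound concentrations for […]. Growth was measured by MTS reagent with absorbance at 490 nm, expressed relative to compound-free controls, mean ± SE.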

[4] = test system: MDA-MB-231 (breast) cells; experiment: Cell proliferation assay; assay type: cell-based, human
Outline: as §1

[5] = cited from earlier work
[6] = Intrinsic solubility determination; assay type: physicochemical
[7] = Ethanethiol-induced desulfuration; assay type: physicochemical
[8] = room temperature, equilibrium time 24 h, average of three measurements

| SMILES | Polysulfanes and elemental sulfur distribution (HPLC, internal standard = 100) ([1]; 0.25 hydroxide ion equivalents) | Polysulfanes and elemental sulfur distribution (HPLC, internal standard = 100) ([1]; 0.5 hydroxide ion equivalents) | Polysulfanes and elemental sulfur distribution (HPLC, internal standard = 100) ([1]; 0.75 hydroxide ion equivalents) | Polysulfanes and elemental sulfur distribution (HPLC, internal standard = 100) ([1]; 1.0 hydroxide ion equivalents) | other results |
| --- | --- | --- | --- | --- | --- |
| COCCOCCOCCNC(=O)c1ccc2c(c1)SSSSSSS2 [Compound 6E, N-(2-(2-(2-Methoxyethoxy)ethoxy)ethyl)benzo[h][1,2,3,4,5,6,7]heptathionine-9-carboxamide] | 3.0 | 2.8 | 4.7 | 1.6 | – |
| COCCOCCOCCNC(=O)c1ccc2ssssssc2c1 [Compound 6D, N-(2-(2-(2-methoxyethoxy)ethoxy)ethyl)benzo[g][1,2,3,4,5,6]hexathiocine-8-carboxamide] | 2.3 | 2.1 | 1.8 | 1.5 | – |
| COCCOCCOCCNC(=O)c1ccc2c(c1)SSS2 [Compound 6A, N-(2-(2-(2-Methoxyethoxy)ethoxy)ethyl)benzo[d][1,2,3]trithiole-5-carboxamide] | 10.9 | 13.2 | 14.2 | 14.2 | – |
| Sc1ccccc1S [1,2-Benzenedithiol] | – | – | – | – | Toxicity to the cancer cell lines (in words) [2]: nontoxic; IC50 (DU145 (prostate) cells; Homo sapiens, DU-145, 48 h, read-out: IC50 DU145): > 30 µM; Inhibition of proliferation of DU145 cells (DU145 (prostate) cells; at concentrations of 10 μM and above, 48 h): ~ 40%; Effect on growth of PC3 cells (PC3 (prostate) cells; 48 h): stimulated the growth; IC50 PC-3 (PC3 (prostate) cells; 48 h incubation, 0–30 μM, 96-well plates): No effect; IC50 [3]: 60 µM; Effect on proliferation of MDA-MB-231 cells ([4]; 48 h): minimal effect; IC50 ([4]; Homo sapiens, MDA-MB-231, 48 h, read-out: IC50 MDA-MB-231): > 30 µM |
| [S] [Compound S8, Elemental sulfur] | 12.3 | 23.1 | 26.7 | 32.4 | Solubility in ethanol [5]: 510 µg/mL (≈ 15.9 mM); Solubility in water [5]: 0.4 µg/mL (≈ 0.0125 mM); Fold lower solubility by comparison to 6A-F [6]: ~ 50 fold; Solubility in methanol [6, 8]: 330 ± 30 µg/mL (≈ 10.3 mM); Solubility in water [6, 8]: 0.14 ± 0.02 µg/mL (≈ 0.00437 mM) |
| COCCOCCOCCNC(=O)c1ccc2c(c1)SSSSSSSSS2 [Compound 6F, N-(2-(2-(2-Methoxyethoxy)ethoxy)ethyl)benzo[j][1,2,3,4,5,6,7,8,9]nonathiacyclo-undecine-11-carboxamide] | 2.1 | 3.7 | 3.8 | 3.1 | – |
| COCCOCCOCCNC(=O)c1ccc2c(c1)SSSSS2 [Compound 6C, N-(2-(2-(2-Methoxyethoxy)ethoxy)ethyl)benzo[f][1,2,3,4,5]pentathiepine-7-carboxamide] | 362.4 | 289.2 | 222.9 | 163.9 | Time of ethanethiol-induced desulfuration ([7]; in aqueous methanol): ~ 2 min; Time of ethanethiol-induced desulfuration ([7]; in benzene): 4 h |
